According to ChEMBL document CHEMBL2331391, “Peroxisome proliferator-activated receptor-γ mediates the anti-inflammatory effect of 3-hydroxy-4-pyridinecarboxylic acid derivatives: synthesis and biological evaluation” (Eur J Med Chem, 2013):
Calls of active or inactive are those of the source. The rule behind the calls is not given here.

Experiments:
Macrophage [1] = test: Increase in PPAR-gamma mRNA transcript level in human macrophages at 10 uM by quantitative PCR analysis; assay type: functional, cell-based
[2] = target: T1, Peroxisome proliferator-activated receptor gamma (Mus musculus) (UniProt P37238); test: Induction of PPAR-gamma promoter activity in LPS-stimulated mouse CMT93 cells at 10 uM preincubated for 30 mins before LPS-challenge measured after 6 hrs post challenge by luciferase reporter gene assay; assay type: cell-based
T1 sequence (whole entry): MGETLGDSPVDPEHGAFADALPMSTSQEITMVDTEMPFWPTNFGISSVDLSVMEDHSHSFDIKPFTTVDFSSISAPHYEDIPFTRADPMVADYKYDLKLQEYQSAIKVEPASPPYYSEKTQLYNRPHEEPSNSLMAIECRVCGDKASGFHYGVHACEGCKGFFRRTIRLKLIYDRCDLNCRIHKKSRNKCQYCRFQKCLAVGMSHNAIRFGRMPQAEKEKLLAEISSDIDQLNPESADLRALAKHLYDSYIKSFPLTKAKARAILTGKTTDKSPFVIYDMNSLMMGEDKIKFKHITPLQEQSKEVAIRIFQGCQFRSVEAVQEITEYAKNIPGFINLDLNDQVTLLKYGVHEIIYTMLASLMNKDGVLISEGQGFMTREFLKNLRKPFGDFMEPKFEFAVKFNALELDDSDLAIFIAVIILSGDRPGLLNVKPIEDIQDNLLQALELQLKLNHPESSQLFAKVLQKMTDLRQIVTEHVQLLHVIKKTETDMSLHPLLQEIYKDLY
Method in brief: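 CMT-93 cells (1×10⁵/well) were transfected with an NF-κB or PPRE luciferase reporter plus CMV-β-Gal. At 24 h they were treated with compound for 30 min, then with 100 ng/mL LPS for 6 h. Cells were lysed in Tris/EDTA/DTT/Triton buffer and supernatant luciferase was read by luminometer. Results are fold over untreated cells.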

Macrophage [3] = test: Antiinflammatory activity in human macrophages assessed as inhibition of LPS-induced IL-1beta release at 10 uM preincubated for 30 mins before LPS-challenge measured after 24 hrs post challenge by ELISA; assay type: functional, cell-based
Method in brief: (§1)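 Human blood PBMC-derived macrophages were used after 10 days of culture. Purity >95% (esterase, CD14, morphology). Cells were pretreated 30 min at 37 °C with compound, then given 100 ng/mL LPS (S. enteritidis) for 24 h. TNFα, IL-1β and IL-8 in conditioned medium were measured by ELISA. Working solutions were endotoxin-tested by LAL (<3 pg/mL).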

Macrophage [4] = test: Antiinflammatory activity in human macrophages assessed as inhibition of LPS-induced IL-8 release at 10 uM preincubated for 30 mins before LPS-challenge measured after 24 hrs post challenge by ELISA; assay type: functional, cell-based; method in brief: as §1
Macrophage [5] = test: Antiinflammatory activity in human macrophages assessed as inhibition of LPS-induced TNFalpha release at 10 uM preincubated for 30 mins before LPS-challenge measured after 24 hrs post challenge by ELISA; assay type: functional, cell-based; method in brief: as §1

Row | Compound | Activity (Macrophage [1]) | Activity [2] | inhibition (Macrophage [3]) | inhibition (Macrophage [4]) | inhibition (Macrophage [5])
1 | CN(CCOc1ccc(CC2SC(=O)NC2=O)cc1)c1ccccn1 (stereo not drawn) | Active | Active |  |  | 
2 | O=C(O)c1ccccc1O |  |  | Active | Active | Active
3 | Cc1cc(C(=O)O)c(O)c(CO)n1 |  |  | Active | Active | 
4 | CCc1nccc(C(=O)O)c1O |  |  | inactive | inactive | inactive
5 | CC(=O)Oc1ccccc1C(=O)O |  |  | Active | Active | Active
